Results from ChEMBL document CHEMBL4680130, “Substituted 4-phenylthiazoles: Development of potent and selective A, A and dual A/A adenosine receptor antagonists” (Eur J Med Chem, 2020).

Experiments:
Adenosine receptor A1 [1] = biological target: T1, Adenosine receptor A1 (Homo sapiens, UniProt P30542); test: Displacement of [3H]CCPA from human adenosine receptor A1 expressed in CHO cell membranes incubated for 90 mins by radioligand competition assay; design: species or system Cell membrane
T1 sequence (P30542 whole entry): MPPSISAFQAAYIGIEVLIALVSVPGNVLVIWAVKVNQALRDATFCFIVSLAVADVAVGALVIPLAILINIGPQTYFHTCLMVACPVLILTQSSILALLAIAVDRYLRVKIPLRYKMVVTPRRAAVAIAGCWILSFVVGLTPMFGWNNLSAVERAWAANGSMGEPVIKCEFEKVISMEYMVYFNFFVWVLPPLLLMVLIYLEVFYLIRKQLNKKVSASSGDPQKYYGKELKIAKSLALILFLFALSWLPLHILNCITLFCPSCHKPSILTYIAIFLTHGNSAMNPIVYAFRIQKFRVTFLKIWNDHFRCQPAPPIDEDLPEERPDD

Adenosine receptor A1 [2] = biological target: T2, Adenosine receptor A1 (Rattus norvegicus, UniProt P25099); test: Displacement of [3H]CCPA from adenosine receptor A1 in rat brain cortex membranes incubated for 90 mins by radioligand competition assay; type: cell membranes, Cell membrane
T2 sequence (P25099 whole entry): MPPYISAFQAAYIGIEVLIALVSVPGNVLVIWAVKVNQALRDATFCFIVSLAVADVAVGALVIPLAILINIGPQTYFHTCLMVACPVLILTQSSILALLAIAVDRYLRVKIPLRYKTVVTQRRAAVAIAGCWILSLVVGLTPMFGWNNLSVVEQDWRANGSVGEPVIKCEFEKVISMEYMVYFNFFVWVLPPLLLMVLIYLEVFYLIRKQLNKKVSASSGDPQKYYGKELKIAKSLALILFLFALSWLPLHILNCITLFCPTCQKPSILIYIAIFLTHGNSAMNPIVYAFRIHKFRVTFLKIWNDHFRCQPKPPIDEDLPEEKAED

Adenosine receptor A2a [3] = biological target: T3, Adenosine receptor A2a (Homo sapiens, UniProt P29274); test: Displacement of [3H]MSX2 from human adenosine receptor A2A expressed in HEK293 cell membranes incubated for 30 mins by radioligand competition assay; design: species or system Cell membrane
Adenosine receptor A2a [4] = biological target: Adenosine receptor A2a (Rattus norvegicus, UniProt P30543); test: Displacement of [3H]MSX2 from adenosine receptor A2A in rat brain striatum membranes incubated for 30 mins by radioligand competition assay; type: cell membranes, Cell membrane
Adenosine receptor A2b = biological target: T4, Adenosine receptor A2b (Homo sapiens, UniProt P29275); test: Displacement of [3H]PSB-603 from human adenosine receptor A2B expressed in CHO cell membranes incubated for 75 mins by radioligand competition assay; design: species or system Cell membrane
T4 sequence (P29275 whole entry): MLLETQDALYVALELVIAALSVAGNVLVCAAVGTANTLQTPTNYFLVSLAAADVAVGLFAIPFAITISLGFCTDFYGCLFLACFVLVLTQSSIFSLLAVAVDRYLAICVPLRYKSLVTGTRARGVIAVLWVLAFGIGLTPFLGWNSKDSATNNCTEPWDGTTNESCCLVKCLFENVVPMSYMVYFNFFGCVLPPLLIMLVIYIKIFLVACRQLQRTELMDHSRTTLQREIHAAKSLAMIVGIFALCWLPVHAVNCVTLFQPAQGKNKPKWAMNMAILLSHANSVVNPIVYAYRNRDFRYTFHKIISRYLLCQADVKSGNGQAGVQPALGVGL

Adenosine receptor A3 [5] = biological target: T5, Adenosine receptor A3 (Homo sapiens, UniProt P0DMS8); test: Displacement of [3H]PSB-11 from human adenosine receptor A3 expressed in CHO cell membranes incubated for 60 mins by radioligand competition assay; design: species or system Cell membrane
T5 sequence (P0DMS8 whole entry): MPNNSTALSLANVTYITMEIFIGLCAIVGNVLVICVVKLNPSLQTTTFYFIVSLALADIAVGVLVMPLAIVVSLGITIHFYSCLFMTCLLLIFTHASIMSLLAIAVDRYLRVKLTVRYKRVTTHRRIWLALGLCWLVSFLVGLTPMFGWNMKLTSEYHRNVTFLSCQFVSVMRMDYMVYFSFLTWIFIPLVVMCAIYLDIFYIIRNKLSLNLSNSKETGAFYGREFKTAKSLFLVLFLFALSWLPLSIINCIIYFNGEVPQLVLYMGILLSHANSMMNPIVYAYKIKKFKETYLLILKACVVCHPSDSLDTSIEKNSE

Adenosine receptor A3 [6] = biological target: T6, Adenosine receptor A3 (Rattus norvegicus, UniProt P28647); test: Displacement of [3H]NECA from rat adenosine receptor A3 expressed in CHO cell membranes incubated for 60 mins by radioligand competition assay; design: species or system Cell membrane
T6 sequence (P28647 whole entry): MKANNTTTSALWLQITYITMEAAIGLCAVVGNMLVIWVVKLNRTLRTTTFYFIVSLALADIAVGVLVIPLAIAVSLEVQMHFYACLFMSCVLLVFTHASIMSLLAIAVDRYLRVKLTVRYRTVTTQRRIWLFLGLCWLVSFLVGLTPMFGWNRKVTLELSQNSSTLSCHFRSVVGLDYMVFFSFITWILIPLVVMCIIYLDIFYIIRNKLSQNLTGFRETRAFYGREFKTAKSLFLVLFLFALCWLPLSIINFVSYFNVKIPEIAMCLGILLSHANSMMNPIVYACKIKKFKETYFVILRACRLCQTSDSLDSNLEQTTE

Adenosine receptor A2a [7] = biological target: T3, Adenosine receptor A2a; test: Displacement of [3H]MSX2 from human adenosine receptor A2A expressed in HEK293 cell membranes at 0.1 uM incubated for 30 mins by radioligand competition assay relative to control; conditions: Cell membrane, in the assay text read “at 1 uM” for “at 0.1 uM”
How it was run: (§1)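 A2A binding, [3H]MSX-2 1.0 nM. Membranes: rat brain striatum, or HEK293 cells expressing human A2A. Adenosine deaminase preincubation 20 min, then 30 min at rt in 50 mM Tris-HCl pH 7.4 with 2.5% DMSO. Nonspecific binding defined by 50 µM NECA. GF/B filtration, scintillation counting. Single-concentration percent inhibition, ≥3 experiments in duplicate or triplicate.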

[8] = biological target: T7, Adenosine receptor A2b (Homo sapiens) (UniProt P29275); test: Displacement of [3H]PSB-603 from human adenosine receptor A2B expressed in CHO cell membranes at 0.1 uM incubated for 75 mins by radioligand competition assay relative to control; conditions: Cell membrane
T7 sequence (whole entry): T4 sequence (P29275 whole entry)
How it was run: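 CHO membranes expressing human or rat A2B, [3H]PSB-603 0.3 nM. Nonspecific binding defined by 10 µM DPCPX. Preincubated 20 min with adenosine deaminase, then 75 min at rt in Tris-HCl pH 7.4 with 2.5% DMSO. Filters washed with ice-cold 50 mM Tris-HCl containing 0.1% BSA; scintillation counting.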

[9] = biological target: T8, Adenosine receptor A1 (Rattus norvegicus) (UniProt P25099); test: Displacement of [3H]CCPA from adenosine receptor A1 in rat brain cortex membranes at 0.1 uM incubated for 90 mins by radioligand competition assay; conditions: Cell membrane
T8 sequence (whole entry): T2 sequence (P25099 whole entry)
How it was run: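 A1 competition binding with [3H]CCPA, 0.5 nM. Membranes: CHO cells expressing human A1, or rat brain cortex. Membranes preincubated 20 min with adenosine deaminase (2 U/mL per mg protein). Incubation 90 min at rt in 50 mM Tris-HCl pH 7.4 with 2.5% final DMSO. Nonspecific binding defined by 10 µM 2-chloroadenosine. GF/B filtration, scintillation counting.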

[10] = biological target: T9, Adenosine receptor A3 (Homo sapiens) (UniProt P0DMS8); test: Displacement of [3H]PSB-11 from human adenosine receptor A3 expressed in CHO cell membranes at 0.1 uM incubated for 60 mins by radioligand competition assay; conditions: Cell membrane
T9 sequence (whole entry): T5 sequence (P0DMS8 whole entry)
How it was run: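 CHO membranes expressing human A3, [3H]PSB-11 0.5 nM. Nonspecific binding defined by 100 µM R-PIA. Adenosine deaminase preincubation 20 min, then 60 min at rt in 50 mM Tris-HCl pH 7.4 with 2.5% DMSO. Filtered on GF/B, scintillation counted.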

[11] = biological target: Adenosine receptor A2a (Rattus norvegicus) (UniProt P30543); test: Displacement of [3H]MSX2 from adenosine receptor A2A in rat brain striatum membranes at 0.1 uM incubated for 30 mins by radioligand competition assay relative to control; conditions: Cell membrane; how it was run: as §1
Sequence of Adenosine receptor A2a (Rattus norvegicus) (P30543 whole entry): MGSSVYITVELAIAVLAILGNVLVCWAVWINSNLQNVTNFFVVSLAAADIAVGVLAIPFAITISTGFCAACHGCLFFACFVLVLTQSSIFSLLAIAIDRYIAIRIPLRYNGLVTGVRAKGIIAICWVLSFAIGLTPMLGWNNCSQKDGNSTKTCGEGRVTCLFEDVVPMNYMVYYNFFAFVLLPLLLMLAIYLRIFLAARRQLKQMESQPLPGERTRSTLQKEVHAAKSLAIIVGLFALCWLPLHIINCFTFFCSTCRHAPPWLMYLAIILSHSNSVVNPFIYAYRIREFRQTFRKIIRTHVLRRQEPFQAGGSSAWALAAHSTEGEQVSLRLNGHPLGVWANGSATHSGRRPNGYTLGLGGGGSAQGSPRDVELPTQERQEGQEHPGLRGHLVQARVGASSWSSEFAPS

T3 sequence (P29274 whole entry): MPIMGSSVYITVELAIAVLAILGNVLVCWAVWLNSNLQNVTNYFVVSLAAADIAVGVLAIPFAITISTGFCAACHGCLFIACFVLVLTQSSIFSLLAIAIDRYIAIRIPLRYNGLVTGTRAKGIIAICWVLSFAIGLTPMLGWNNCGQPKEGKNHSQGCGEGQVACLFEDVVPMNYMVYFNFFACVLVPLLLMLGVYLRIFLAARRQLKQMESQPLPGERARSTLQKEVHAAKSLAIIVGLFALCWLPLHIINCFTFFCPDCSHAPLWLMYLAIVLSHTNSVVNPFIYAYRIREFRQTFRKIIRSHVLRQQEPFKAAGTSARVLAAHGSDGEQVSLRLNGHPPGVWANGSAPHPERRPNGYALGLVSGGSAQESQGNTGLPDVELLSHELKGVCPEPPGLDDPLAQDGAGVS
Sequence of Adenosine receptor A2a (Rattus norvegicus, UniProt P30543) (P30543 whole entry): as the sequence (P30543 whole entry) above

Row | Ki (Adenosine receptor A1 [1]) | Ki (Adenosine receptor A1 [2]) | Ki (Adenosine receptor A2a [3]) | Ki (Adenosine receptor A2a [4]) | Ki (Adenosine receptor A2b) | Ki (Adenosine receptor A3 [5]) | Ki (Adenosine receptor A3 [6]) | inhibition (Adenosine receptor A2a [7]) | inhibition [8] | inhibition [9] | inhibition ([10]; filed as antagonist, dose 0.1 µM) | inhibition [11] | inhibition ([9]; filed as antagonist) | inhibition ([10]; dose 1 µM, in the assay text read “1 uM” for “0.1 uM”) | Structure (SMILES)
1 | > 1000 nM | > 1000 nM | > 1000 nM | > 1000 nM | > 100 nM | 6.45 nM | 973 nM | 11% | 30% | 25% |  |  |  |  | COc1ccc(-n2c(-c3sc(NC(=O)c4ccco4)nc3-c3ccccc3)nc3ccccc3c2=O)cc1
2 | > 1000 nM | > 1000 nM | > 1000 nM | > 1000 nM | > 100 nM | 111 nM |  |  |  |  |  | 3% | 1% |  | O=C(Nc1nc(-c2ccccc2)c(-c2nc3ccccc3c(=O)n2-c2ccccc2)s1)c1ccccc1
3 | > 1000 nM | > 1000 nM | > 1000 nM | > 1000 nM | > 100 nM | 25.4 nM | 1840 nM | 1% |  | 25% |  | 6% |  |  | Cc1ccc(-n2c(-c3sc(NC(=O)c4ccco4)nc3-c3ccccc3)nc3ccccc3c2=O)cc1
4 | > 1000 nM | > 1000 nM | > 1000 nM | > 1000 nM | > 100 nM | 129 nM |  | 5% | 1% | 26% |  | 33% |  |  | O=C(Nc1nc(-c2ccccc2)c(-c2nc3ccccc3c(=O)n2-c2ccccc2)s1)c1ccco1

Further lines, the molecule ahead of its results:

Row | Structure (SMILES) | Ki (Adenosine receptor A1 [1]) | Ki (Adenosine receptor A1 [2]) | Ki (Adenosine receptor A2a [3]) | Ki (Adenosine receptor A2a [4]) | Ki (Adenosine receptor A2b) | Ki (Adenosine receptor A3 [5]) | Ki (Adenosine receptor A3 [6]) | inhibition (Adenosine receptor A2a [7]) | inhibition [8] | inhibition [9] | inhibition ([10]; filed as antagonist, dose 0.1 µM) | inhibition [11] | inhibition ([9]; filed as antagonist) | inhibition ([10]; dose 1 µM, in the assay text read “1 uM” for “0.1 uM”)
5 | O=C(Nc1nc(-c2ccccc2)c(C(=O)c2ccc(F)cc2F)s1)c1ccco1 | 178 nM | 6.69 nM | 132 nM | 73.3 nM | > 100 nM | 124 nM |  |  | 15% |  | 100% |  |  | 
6 | COc1ccc(C(=O)Nc2nc(-c3ccccc3)c(-c3nc4ccccc4c(=O)n3-c3ccc(OC)cc3)s2)cc1 | > 1000 nM | > 1000 nM | > 1000 nM | > 1000 nM | > 100 nM | 4.63 nM | > 10000 nM | 10% |  | 17% |  | 1% |  | 
7 | COc1ccc(C(=O)Nc2nc(-c3ccccc3)c(C(=O)c3ccc(OC)cc3)s2)cc1 | 13.6 nM | 1.77 nM | > 1000 nM | > 1000 nM | > 100 nM | > 1000 nM |  |  |  |  |  | 16% |  | 37%
8 | CCCCn1c(=O)c2[nH]c(C34CC5CC(CC3C5)C4)nc2n(CCCO)c1=O |  | 0.124 nM |  | 552 nM | 187 nM | 2300 nM | 6500 nM |  |  |  |  |  |  | 
9 | O=C(Nc1nc(-c2ccccc2)c(-c2ccccn2)s1)c1ccccc1 | 90.8 nM | 3.47 nM | 83.6 nM | 391 nM | > 100 nM | > 1000 nM |  |  |  |  |  |  |  | 
10 | Cn1c(=O)c2[nH]cnc2n(C)c1=O [THEOPHYLLINE] |  |  |  |  |  |  | > 100000 nM |  |  |  |  |  |  | 
